We go through five molecules from ChEMBL document CHEMBL1123102, “Synthesis and anthelmintic activity of 5(6)-(benzimidazol-2-ylcarbamoyl) and (4-substituted piperazin-1-yl)benzimidazoles” (1985).

Structures are written as SMILES. Some results are limits rather than exact numbers.

The test system of assay [1] is Rattus norvegicus. Kind of assay: Antitapeworm activity evaluated as(percent animal freed of worms) against Hymenolepis nana in rat (dose 50 mg/kg X 3)administered orally. Conditions: route oral. Format: functional. The method in brief:
(§1)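 Newly weaned male albino rats (Freiburg strain, 25–30 g) were infected orally with 200 viable H. nana ova. Those passing eggs on day 17 were treated orally, 3–5 per group, three daily doses after a 5–6 h fast. Rats were fasted again on day 3 of treatment and sacrificed. Worms with scolices and worm-free animals were scored.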

Assay [2] deals with Rattus norvegicus. Kind of assay: Antitapeworm activity evaluated as(percent animal freed of worms) against Hymenolepis nana in rat ( dose 250 mg/kg X 3)administered orally. Format: functional. Conditions: route oral. In a few lines: as §1
Assay [3] deals with Rattus norvegicus. The assay is described as follows: Antitapeworm activity evaluated as reduction of worms with scolices against Hymenolepis nana in rat (dose 50 mg/kg X 3)administered orally. The class given is functional. As to conditions: route oral. In a few lines: as §1
Assay [4] deals with Rattus norvegicus. The assay is described as follows: Antitapeworm activity evaluated as (percent animal freed of worms) against Hymenolepis nana in rat (dose 100 mg/kg X 3)administered orally. Format: functional. Conditions: route oral. In a few lines:
as §1

Assay [5] has as its system Rattus norvegicus. Kind of assay: Antitapeworm activity evaluated as reduction of worms with scolices against Hymenolepis nana in rat (dose 100 mg/kg X 3)administered orally. As to conditions: route oral. The class given is functional. In a few lines:
as §1

For assay [6], the system named is Rattus norvegicus. Kind of assay: Antitapeworm activity evaluated as reduction of worms with scolices against Hymenolepis nana in rat (dose 250 mg/kg X 3) administered orally. The class given is functional. As to conditions: route oral. The method in brief: as §1
Assay [7] relates to Rattus norvegicus. Kind of assay: Antifilarial activity evaluated as (percent reduction of microfilariae) against Litomosoides carinii in Coton rat, at a dose (30 mg/kg X 5) administered intraperitoneally. Format: functional. The method in brief: (§2)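 Cotton rats (Sigmodon hispidus) infected with L. carinii by vector mite (Liponyssus bacoti) transmission. Animals with ≥250 microfilariae per 5 µL blood after prepatency were used, 3–4 per experiment. Drug was given i.p. in water or Tween 80 suspension daily for 5 days. Blood smears were read weekly up to 6 weeks. Adult worms were examined at sacrifice on day 42.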

Assay [8] has as its system Rattus norvegicus. The assay is described as follows: Antifilarial activity evaluated as (percent death of adult worms on day 42) against Litomosoides carinii in Cotton rat, at a dose (30 mg/kg X 5) administered intraperitoneally. The class given is functional. The method in brief:
(§3)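 Cotton rats (Sigmodon hispidus) were infected with L. carinii through the vector Liponyssus bacoti. At the end of the prepatent period, animals with at least 250 microfilariae per blood sample were selected, 3–4 per experiment. Drug in water or Tween 80 suspension was given ip daily for 5 days. Blood smears were taken weekly up to 6 weeks. On day 42, animals were killed and the condition of adult male and female worms assessed.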

In assay [9] the test system is Rattus norvegicus. Kind of assay: Antitapeworm activity evaluated as(percent animal freed of worms) against Hymenolepis nana in rat (dose 250 mg/kg X 3)administered orally. Format: functional. As to conditions: route oral. In a few lines:
as §1

Assay [10] has as its system Rattus norvegicus. The assay is described as follows: Antifilarial activity evaluated as (persistance of microfilaricidal effect)against Litomosoides carinii in Cotton rat, at a dose (30 mg/kg X 5) administered intraperitoneally. Format: functional. The method in brief:
as §2

In assay [11] the test system is Rattus norvegicus. The assay is described as follows: Antitapeworm activity evaluated as reduction of worms with scolices against Hymenolepis nana in rat ( dose 250 mg/kg X3 )administered orally. The class given is functional. As to conditions: route oral. In a few lines: as §1
The subject of assay [12] is Rattus norvegicus. The assay is described as follows: Antifilarial activity evaluated as (percent reduction of microfilariae) against Litomosoides carinii in Coton rat, at a dose (6 mg/kg X 5) administered intraperitoneally. Format: functional. In a few lines: as §2
For assay [13], the system named is Rattus norvegicus. Kind of assay: Antifilarial activity evaluated as (persistance of microfilaricidal effect)against Litomosoides carinii in Coton rat, at a dose (6 mg/kg X 5)administered intraperitoneally. The class given is functional. In a few lines: as §2
Assay [14] relates to Rattus norvegicus. Kind of assay: Antifilarial activity evaluated as (percent death of adult worms on a day 42) against Litomosoides carinii in Coton rat, at a dose (6 mg/kg X 5) administered intraperitoneally; Nil. The class given is functional, organism-based. The method in brief:
as §3

In assay [15] the test system is Rattus norvegicus. The assay is described as follows: Antifilarial activity evaluated as (persistance of microfilaricidal effect) against Litomosoides carinii in Coton rat, at a dose (30 mg/kg X 5) administered intraperitoneally. Format: functional. In a few lines: as §2
The subject of assay [16] is Rattus norvegicus. Kind of assay: Antifilarial activity evaluated as (percent death of adult worms on day 42) against Litomosoides carinii in Coton rat, at a dose (30 mg/kg X 5) administered intraperitoneally. Format: functional. The method in brief: as §3
In assay [17] the test system is Rattus norvegicus. Kind of assay: Antitapeworm activity evaluated as reduction of worms with scolices against Hymenolepis nana in rat ( dose 250 mg/kg X 3) administered orally. Format: functional. Conditions: route oral. In a few lines:
as §1

Assay [18] concerns Rattus norvegicus. Kind of assay: Antitapeworm activity evaluated as(percent animal freed of worms) against Hymenolepis nana in rat (dose 400 mg/kg X 3)administered orally. Format: functional. As to conditions: route oral. The method in brief: as §1
Assay [19] has as its system Rattus norvegicus. The assay is described as follows: Antitapeworm activity evaluated as reduction of worms with scolices against Hymenolepis nana in rat ( dose 400 mg/kg X 3) administered orally. The class given is functional. Conditions: route oral. In a few lines:
as §1

On to `COC(=O)Nc1nc2cc(N3CCN(C(=O)c4ccccc4)CC3)ccc2[nH]1`, for which the Reduction turned out to be 85% in the assay on Rattus norvegicus [1]; 100% with Rattus norvegicus [2]; 100% in the assay on Rattus norvegicus [3]; 100% with Rattus norvegicus [4]; 100% in the assay on Rattus norvegicus [5]; 100% in the assay with Rattus norvegicus [6].
`COC(=O)Nc1nc2cc(N3CCN(C(=O)c4ccco4)CC3)ccc2[nH]1` had a Removal in the assay on Rattus norvegicus [7] greater than 90%. The Death with Rattus norvegicus [8] came to 90%. In addition, the Reduction with Rattus norvegicus [9] and with Rattus norvegicus [11] was 100% each time. In the assay with Rattus norvegicus [10], this molecule gave an Activity of 42.
In turn, `CCN(CC)C(=O)N1CCN(C)CC1` [DIETHYLCARBAMAZINE] registered a Removal with Rattus norvegicus [12] greater than 95%. In the assay on Rattus norvegicus [13], this molecule yielded an Activity of 7. For the same molecule, in the assay with Rattus norvegicus [14], the Death entry is on record as “Nil”.
For the molecule `CCN(CC)C(=O)N1CCN(c2ccc3[nH]c(NC(=O)OC)nc3c2)CC1`, in the assay with Rattus norvegicus [7], the Removal is on record as greater than 95%. In the assay with Rattus norvegicus [15], this molecule registered an Activity of 42. The molecule also returned a Death in the assay with Rattus norvegicus [16] of 100%. The Reduction in the assay with Rattus norvegicus [17] and in the assay on Rattus norvegicus [9] was 100% throughout.
Turning to `COC(=O)Nc1nc2cc(C(=O)c3ccccc3)ccc2[nH]1` [MEBENDAZOLE], the Reduction in the assay with Rattus norvegicus [18] and in the assay on Rattus norvegicus [19] was 0% in each case.
